Experimental data published in ChEMBL document CHEMBL1944603, “An efficient synthesis of highly functionalized novel chromeno[4,3-b]pyrroles and indolizino[6,7-b]indoles as potent antimicrobial and antioxidant agents” (2012).
≈ marks a conversion by molar mass, not a printed value.

Legend:
Assay type in all cases: functional
Klebsiella pneumoniae [1] = assay: Antimicrobial activity against Klebsiella pneumoniae at 100 ug/ml by agar diffusion assay
Summary of the method: (§1)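 Agar diffusion assay in duplicate against the human bacterial pathogens; tetracycline as reference control.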

Staphylococcus aureus [2] = assay: Antimicrobial activity against Staphylococcus aureus at 50 ug/ml by agar diffusion assay; summary of the method: as §1
Pseudomonas aeruginosa [3] = assay: Antimicrobial activity against Pseudomonas aeruginosa at 75 ug/ml by agar diffusion assay; summary of the method: as §1
Pseudomonas aeruginosa [4] = assay: Antimicrobial activity against Pseudomonas aeruginosa at 25 ug/ml by agar diffusion assay; summary of the method: as §1
[5] = test system: Radical scavenging activity; assay: Antioxidant activity assessed as DPPH free radical scavenging activity at 500 ug by spectrophotometer
Summary of the method: (§2)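 DPPH radical scavenging measured spectrophotometrically by Blois's method at 50, 500 and 1000 µg. Absorbance read at 517 nm. Percent scavenging is the absorbance decrease at 517 nm relative to the absorbance of DPPH solution without test compound. L-ascorbic acid as standard.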

Klebsiella pneumoniae [6] = assay: Antimicrobial activity against Klebsiella pneumoniae at 50 ug/ml by agar diffusion assay; summary of the method: as §1
Bacillus subtilis [7] = assay: Antimicrobial activity against Bacillus subtilis at 50 ug/ml by agar diffusion assay; summary of the method: as §1
[8] = test system: Radical scavenging activity; assay: Antioxidant activity assessed as DPPH free radical scavenging activity at 50 ug by spectrophotometer; summary of the method: as §2
Staphylococcus aureus [9] = assay: Antimicrobial activity against Staphylococcus aureus at 75 ug/ml by agar diffusion assay; summary of the method: as §1
Staphylococcus aureus [10] = assay: Antimicrobial activity against Staphylococcus aureus at 100 ug/ml by agar diffusion assay; summary of the method: as §1
Bacillus subtilis [11] = assay: Antimicrobial activity against Bacillus subtilis at 25 ug/ml by agar diffusion assay; summary of the method: as §1
Macrophomina phaseolina = assay: Antifungal activity against Macrophomina phaseolina
Summary of the method: (§3)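 Agar diffusion assay in duplicate against the plant fungal pathogens; read-out as minimum inhibitory concentration (MIC); carbendazim as reference control.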

Bacillus subtilis [12] = assay: Antimicrobial activity against Bacillus subtilis at 75 ug/ml by agar diffusion assay; summary of the method: as §1
Klebsiella pneumoniae [13] = assay: Antimicrobial activity against Klebsiella pneumoniae at 75 ug/ml by agar diffusion assay; summary of the method: as §1
Klebsiella pneumoniae [14] = assay: Antimicrobial activity against Klebsiella pneumoniae at 25 ug/ml by agar diffusion assay; summary of the method: as §1
Bacillus subtilis [15] = assay: Antimicrobial activity against Bacillus subtilis at 100 ug/ml by agar diffusion assay; summary of the method: as §1
Pseudomonas aeruginosa [16] = assay: Antimicrobial activity against Pseudomonas aeruginosa at 50 ug/ml by agar diffusion assay; summary of the method: as §1
Fusarium oxysporum = assay: Antifungal activity against Fusarium oxysporum; summary of the method: as §3
[17] = test system: Radical scavenging activity; assay: Antioxidant activity assessed as DPPH free radical scavenging activity at 1000 ug by spectrophotometer; summary of the method: as §2
Pseudomonas aeruginosa [18] = assay: Antimicrobial activity against Pseudomonas aeruginosa at 100 ug/ml by agar diffusion assay; summary of the method: as §1
Staphylococcus aureus [19] = assay: Antimicrobial activity against Staphylococcus aureus at 25 ug/ml by agar diffusion assay; summary of the method: as §1

SMILES | inhibition zone (IZ) (Klebsiella pneumoniae [1]) | inhibition zone (IZ) (Staphylococcus aureus [2]) | inhibition zone (IZ) (Pseudomonas aeruginosa [3]) | inhibition zone (IZ) (Pseudomonas aeruginosa [4]) | Activity [5] | inhibition zone (IZ) (Klebsiella pneumoniae [6]) | inhibition zone (IZ) (Bacillus subtilis [7]) | Activity [8] | inhibition zone (IZ) (Staphylococcus aureus [9]) | inhibition zone (IZ) (Staphylococcus aureus [10]) | inhibition zone (IZ) (Bacillus subtilis [11]) | MIC (Macrophomina phaseolina) | inhibition zone (IZ) (Bacillus subtilis [12]) | inhibition zone (IZ) (Klebsiella pneumoniae [13]) | inhibition zone (IZ) (Klebsiella pneumoniae [14]) | inhibition zone (IZ) (Bacillus subtilis [15]) | inhibition zone (IZ) (Pseudomonas aeruginosa [16]) | MIC (Fusarium oxysporum) | Activity [17] | inhibition zone (IZ) (Pseudomonas aeruginosa [18]) | also measured
COC(=O)[C@]12Cc3c([nH]c4ccccc34)[C@@H](c3ccc(OC)cc3)N1[C@@H]1c3ccccc3OC[C@@H]1C2 | 20 mm | 12 mm | 15 mm | 7 mm | 50% | 11 mm | 11 mm | 28% | 16 mm | 18 mm | 8 mm | 50 µg/mL (≈ 104 µM) | 18 mm | 19 mm | 8 mm | 19 mm | 11 mm | 35 µg/mL (≈ 72.8 µM) | 68% | 20 mm | 
COC(=O)[C@]12Cc3c([nH]c4ccccc34)[C@@H](c3cccc([N+](=O)[O-])c3)N1[C@@H]1c3ccccc3OC[C@@H]1C2 | 36 mm | 22 mm | 26 mm | 17 mm | 42% | 20 mm | 21 mm | 18% | 24 mm | 36 mm | 14 mm | 25 µg/mL (≈ 50.5 µM) | 28 mm | 25 mm | 15 mm | 40 mm | 24 mm | 90 µg/mL (≈ 182 µM) | 70% | 40 mm | inhibition zone (IZ) (Staphylococcus aureus [19]): 20 mm
COC(=O)[C@]12Cc3c([nH]c4ccccc34)[C@@H](c3ccccc3)N1[C@@H]1c3c(ccc4ccccc34)OC[C@@H]1C2 | 24 mm | 13 mm | 18 mm | 9 mm | 33% | 12 mm | 12 mm | 17% | 18 mm | 26 mm | 9 mm | 85 µg/mL (≈ 170 µM) | 20 mm | 17 mm | 10 mm | 24 mm | 13 mm | 30 µg/mL (≈ 59.9 µM) | 69% | 25 mm | inhibition zone (IZ) (Staphylococcus aureus [19]): 9 mm
COC(=O)[C@]12Cc3c([nH]c4ccccc34)[C@@H](c3ccccc3)N1[C@@H]1c3ccccc3OC[C@@H]1C2 | 26 mm | 11 mm | 20 mm | 9 mm | 53% | 11 mm | 11 mm | 28% | 18 mm | 25 mm | 9 mm | 40 µg/mL (≈ 88.8 µM) | 20 mm | 19 mm | 9 mm | 25 mm | 12 mm | 30 µg/mL (≈ 66.6 µM) | 70% | 24 mm | inhibition zone (IZ) (Staphylococcus aureus [19]): 9 mm
COC(=O)[C@]12Cc3c([nH]c4ccccc34)[C@@H](c3ccc(Cl)cc3)N1[C@@H]1c3ccccc3OC[C@@H]1C2 | 30 mm | 21 mm | 25 mm | 16 mm | 43% | 20 mm | 21 mm | 21% | 24 mm | 29 mm | 13.5 mm | 20 µg/mL (≈ 41.2 µM) | 26 mm | 25 mm | 16 mm | 36 mm | 22 mm | 70 µg/mL (≈ 144 µM) | 68% | 36 mm | inhibition zone (IZ) (Staphylococcus aureus [19]): 20 mm
COC(=O)[C@@]1(Cc2c[nH]c3ccccc23)C[C@H]2COc3ccc4ccccc4c3[C@H]2N1 | 23 mm | 13 mm | 20 mm | 9 mm | 52% | 14 mm | 15 mm | 33% | 18 mm | 24 mm | 10 mm | 60 µg/mL (≈ 145 µM) | 19 mm | 20 mm | 10 mm | 24 mm | 14 mm | 85 µg/mL (≈ 206 µM) | 66% | 21 mm | inhibition zone (IZ) (Staphylococcus aureus [19]): 9 mm
COC(=O)[C@]12Cc3c([nH]c4ccccc34)[C@@H](c3ccc(C)cc3)N1[C@@H]1c3ccccc3OC[C@@H]1C2 | 19 mm | 13 mm | 16 mm | 8 mm | 49% | 13 mm | 12 mm | 24% | 17 mm | 18 mm | 9 mm | 80 µg/mL (≈ 172 µM) | 15 mm | 18 mm | 8 mm | 20 mm | 12 mm | 110 µg/mL (≈ 237 µM) | 73% | 19 mm | inhibition zone (IZ) (Staphylococcus aureus [19]): 9 mm
